Assay results taken from ChEMBL document CHEMBL1150651, “Cholestane glycosides from the bulbs of Ornithogalum thyrsoides and their cytotoxic activity against HL-60 leukemia cells” (J Nat Prod, 2002).
Converted amounts (≈) assume the structure as drawn.

What follows are compounds tested on HL-60 (assay: Cytotoxicity against human HL60 cells after 72 hrs by MTT assay). Settings: HL-60, 72 h.
Format: functional, cell-based
Procedure, shortened: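 HL-60 cells (JCRB 0085) grown in RPMI 1640 with heat-inactivated 10% FBS, L-glutamine, penicillin and streptomycin. Seeded at 4 × 10^4 cells/mL and preincubated 24 h at 37 °C in 5% CO2. Sample added in EtOH-H2O (1:1) at final 0.00001-10 µg/mL; vehicle in control wells. After 72 h, MTT (5 mg/mL in PBS) added for 4 h. Formazan dissolved in DMSO, absorbance read at 550 nm.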
With `COc1ccc(C(=O)O[C@H]2[C@H](O[C@@H]3[C@@H](OC(C)=O)[C@H](O[C@H]4C[C@H]5[C@@H]6CC=C7C[C@@H](O[C@@H]8O[C@H](CO)[C@@H](O)[C@H](O)[C@H]8O)CC[C@]7(C)[C@H]6CC[C@]5(C)[C@@]4(O)[C@H](C)C(=O)CCC(C)C)OC[C@@H]3O)OC[C@@H](O)[C@@H]2O)cc1OC` the IC50 was 0.00013 µg/mL (≈ 0.000122 µM).
In the case of `CC(=O)O[C@H]1[C@H](O[C@H]2C[C@H]3[C@@H]4CC=C5C[C@@H](O[C@@H]6O[C@H](CO)[C@@H](O)[C@H](O)[C@H]6O)CC[C@]5(C)[C@H]4CC[C@]3(C)[C@@]2(O)[C@H](C)C(=O)CCC(C)C)OC[C@H](O)[C@@H]1O[C@@H]1OC[C@@H](O)[C@H](O)[C@H]1O`, the IC50 is reported as 0.013 µg/mL (≈ 0.0144 µM).
Compound `CC(=O)O[C@H]1[C@H](O[C@H]2C[C@H]3[C@@H]4CC=C5C[C@@H](O[C@@H]6O[C@H](CO[C@@H]7O[C@H](CO)[C@@H](O)[C@H](O)[C@H]7O)[C@@H](O)[C@H](O)[C@H]6O)CC[C@]5(C)[C@H]4CC[C@]3(C)[C@@]2(O)[C@H](C)C(=O)CCC(C)C)OC[C@H](O)[C@@H]1O[C@@H]1OC[C@@H](O)[C@H](O)[C@H]1O` has an IC50 greater than 10 µg/mL.
For `COc1cc(C(=O)O[C@H]2[C@H](O[C@@H]3[C@@H](OC(C)=O)[C@H](O[C@H]4C[C@H]5[C@@H]6CC=C7C[C@@H](O[C@@H]8O[C@H](CO[C@@H]9O[C@H](CO)[C@@H](O)[C@H](O)[C@H]9O)[C@@H](O)[C@H](O)[C@H]8O)CC[C@]7(C)[C@H]6CC[C@]5(C)[C@@]4(O)[C@H](C)C(=O)CCC(C)C)OC[C@@H]3O)OC[C@@H](O)[C@@H]2O)cc(OC)c1OC`, the IC50 was 0.7 µg/mL (≈ 0.557 µM).
Compound `COc1ccc(C(=O)O[C@H]2[C@H](O[C@@H]3[C@@H](OC(C)=O)[C@H](O[C@H]4C[C@H]5[C@@H]6CC=C7C[C@@H](O[C@@H]8O[C@H](CO[C@@H]9O[C@H](CO)[C@@H](O)[C@H](O)[C@H]9O)[C@@H](O)[C@H](O)[C@H]8O)CC[C@]7(C)[C@H]6CC[C@]5(C)[C@@]4(O)[C@H](C)C(=O)CCC(C)C)OC[C@@H]3O)OC[C@@H](O)[C@@H]2O)cc1OC` has an IC50 of 0.81 µg/mL (≈ 0.66 µM).
`COc1cc(C(=O)O[C@H]2[C@H](O[C@@H]3[C@@H](OC(C)=O)[C@H](O[C@H]4C[C@H]5[C@@H]6CC=C7C[C@@H](O[C@@H]8O[C@H](CO)[C@@H](O)[C@H](O)[C@H]8O)CC[C@]7(C)[C@H]6CC[C@]5(C)[C@@]4(O)[C@H](C)C(=O)CCC(C)C)OC[C@@H]3O)OC[C@@H](O)[C@@H]2O)cc(OC)c1OC` gave an IC50 of 0.00016 µg/mL (≈ 0.000146 µM).
In the case of `CC(C)CCC(=O)[C@@H](C)[C@@]1(O)[C@@H](O[C@@H]2OC[C@H](O)[C@H](O)[C@H]2O)C[C@H]2[C@@H]3CC=C4C[C@@H](O[C@@H]5O[C@H](CO)[C@@H](O)[C@H](O)[C@H]5O)CC[C@]4(C)[C@H]3CC[C@@]21C`, the IC50 is reported as 0.12 µg/mL (≈ 0.165 µM).
